Source: PubChem BioAssay
Compounds with a hit are over-represented: about 10% of the library has one in this group of screens.
WT yeast gro inh: growth inhibition of WT yeast, mitochondrial fusion screen; inhibition, % at 10 µM; hit rate 2.1% among 190,000; AID 1362; mitochondrial fusion phenotypic screen, WT strain; in the data active = inhibition above about 58%; tested in S. cerevisiae
L major viab: Leishmania major promastigote growth inhibition | hit rate 9% among 200,000 | Leishmania major promastigotes, resazurin fluorescence viability | AID 1063 | inhibition, % at 10 µM; in the data active = inhibition above about 50%;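 also: promastigotes grown with compound for 44 hours at 28 °C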
PMI act satM6P: activators of human phosphomannose isomerase at near-saturating mannose 6-phosphate; P34949; coupled PMI enzyme assay, resazurin fluorescence, 20 min; stronger effect = higher value; 1 = untreated enzyme, 0 = substrate-free blank; activation factor at 20 µM; hit rate 0.34% among 190,000;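 active = activation factor of 2 or more at 20 µM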
Target sequence (P34949 whole entry, looked up): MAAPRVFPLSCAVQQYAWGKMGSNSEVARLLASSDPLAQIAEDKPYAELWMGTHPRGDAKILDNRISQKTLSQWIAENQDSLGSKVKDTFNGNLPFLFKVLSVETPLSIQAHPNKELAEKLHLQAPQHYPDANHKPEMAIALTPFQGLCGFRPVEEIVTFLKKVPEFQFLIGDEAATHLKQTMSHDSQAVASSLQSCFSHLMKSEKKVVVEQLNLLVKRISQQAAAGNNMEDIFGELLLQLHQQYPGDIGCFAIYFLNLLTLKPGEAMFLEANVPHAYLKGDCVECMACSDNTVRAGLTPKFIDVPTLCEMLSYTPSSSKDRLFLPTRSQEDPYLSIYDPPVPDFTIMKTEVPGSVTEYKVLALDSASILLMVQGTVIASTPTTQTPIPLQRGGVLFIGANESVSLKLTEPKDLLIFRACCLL
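assay system = human phosphomannose isomerase with PGI, G6PDH, diaphorase coupling enzymes | quantity = 15 ng/mL PMI | incubation = enzyme reaction with compound 20 min at room temperature | medium = HEPES pH 7.4 buffer with MgCl2 and Tween-20 | compound dosing = one concentration, 20 µM, in 1% DMSO | measured by = Diaphorase-driven resazurin-to-resorufin fluorescence, excitation 544, emission 590 nm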
PMI act: phosphomannose isomerase (human) activation; purified human PMI, coupled resazurin fluorescence, 20 min; stronger effect = higher value; 1 = vehicle control, 0 substrate-free wells; AID 1214; hit rate 0.005% among 190,000; activation factor at 20 µM; P34949;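 active = activation factor of 2 or more at 20 µM, relative to plate controls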
Diaphorase act: diaphorase activation or chemical reduction counter-screen. Diaphorase/resazurin coupled assay, resorufin fluorescence, 16 min; stronger effect = higher value; 1 = vehicle wells, 0 = NADH-free wells. activation factor at 20 µM. hit rate 0.005% among 190,000;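 active = diaphorase activity raised at least twofold by the compound at 20 µM; inactive = activation factor below 2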
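Measured by – red resorufin fluorescence at 544/590 nm excitation/emission · Test system – Clostridium kluyveri diaphorase, purified enzyme · Incubation – reaction time 16 min, room temperature · Buffer or medium – 50 mM HEPES pH 7.4 with 4.542 mM MgCl2, 0.005% Tween 20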
* hit, by the source's call; . = no result shown.

SMILES	WT yeast gro inh	L major viab	PMI act satM6P	PMI act	Diaphorase act
COc1ccc2c(CC(=O)Nc3ncc(C)s3)coc2c1	23.1	-5.0	1	1	0.9
COc1cc(Cl)c(C)cc1NC(=O)CN(C)Cc1cccc(OC)c1OC	59.2*	17.9	0.9	0.9	0.9
CN1CCN(CC2(O)CCN(S(=O)(=O)c3ccc(Cl)cc3)CC2)CC1	4.7	99.9*	1.1	1.1	1
Cc1ccc2c(c1)CCCN2C(=O)c1ccoc1C	-3.4	-4.6	1	0.9	0.9
O=C(O)CCCn1cc(NC(=O)c2ccc(Br)o2)cn1	6.5	-2.5	0.9	1	1
Cc1nc2c(nnn2Cc2ccccc2)c(=O)[nH]1	6.3	-6.9	0.5	0.7	0.7
Cn1c(-c2ccccc2)cnc1SCC(=O)N1CCCc2ccccc21	11.1	76.7*	1	1	0.9
CC(=O)NC(CC(=O)N(C)Cc1cccc(Cl)c1Cl)c1ccccc1 (stereo not given)	-13.8	7.2	1	1.2	1
CCN(C(=S)NC(=O)c1ccccc1Br)C1CCCCC1	40.8	-4.7	0.9	1	0.9
CC(C)CCN(C(=S)NC(=O)C1CCCCC1)c1c(N)n(Cc2ccccc2)c(=O)[nH]c1=O	4.8	-6.2	0.8	0.8	0.8
O=C(/C=C/c1ccco1)c1ccc(NC(=O)C23CC4CC(CC(C4)C2)C3)cc1	-10.6	58.7*	1.1	1	0.8
Cc1cc(C)c(C)c(S(=O)(=O)N2CCN(CC(=O)Nc3ccc([N+](=O)[O-])cc3)CC2)c1C	-9.9	-5.0	1	1	0.9
Cc1[nH]n(-c2ccccc2)c(=O)c1C(C[N+](=O)[O-])c1ccc(Cl)cc1 (stereo not given)	20.2	47.5	0.7	0.8	0.7
Cc1cccc(C)c1OCCCCCNCCO	2.5	89.2*	0.8	0.9	0.9
CC(C)(C)NC(=O)CSc1nc(O)cc(=O)[nH]1	-9.3	-7.9	0.9	0.7	0.9
Cc1ccc(-c2cc(C(=O)NCc3cccnc3)no2)cc1	4.0	-1.4	0.9	0.9	0.9
C=CCOC(=O)C(C#N)c1nc2ccccc2nc1N1CCN(Cc2ccccc2)CC1 (stereo not given)	37.7	50.7*	0.9	0.8	0.8
N=C1S/C(=C\c2ccco2)C(=O)N1c1ccc2c(c1)OCO2	21.5	6.1	1.1	1.3	0.8
CC/C(=C/c1sc2ccccc2[n+]1CC)SC	20.0	91.5*	2*	1.7	0.9
CC1(C)Cc2c(ccc3ccccc23)/C(=C/C(=O)N2CCCCC2)N1	55.8	17.7	1	0.9	0.9
CCN1CCN(c2cc(C)c3cc(NC(=S)N4CCN(c5ccccc5)CC4)ccc3n2)CC1	8.1	99.8*	0.7	0.8	1
COc1ccc(/C=C/CN2CCCC(C(=O)c3ccc(OC)c(F)c3)C2)cc1 (stereo not given)	23.6	81.8*	1.1	1	1
O=C(CSc1cccc[n+]1[O-])Nc1c(Br)cc([N+](=O)[O-])cc1Br	-10.2	43.5	1	1.2	0.9
COC(=O)C(CC(=O)c1ccc(Cl)cc1)c1ccc(C(C)C)cc1 (stereo not given)	70.4*	-6.2	0.8	0.8	0.8
Cc1ccc(S(=O)(=O)NCc2ccc(C(=O)N3CCN(Cc4ccccc4)CC3)cc2)cc1	11.5	76.8*	0.9	0.9	0.8
SMILES	WT yeast gro inh	L major viab	PMI act satM6P	PMI act	Diaphorase act
CCOC(=O)c1cc2c(=O)n3ccccc3nc2n(Cc2ccccc2)c1=N	10.3	13.8	0.9	0.9	0.8
CC(NC(=O)c1ccc(N)cc1)c1ccccc1 (stereo not given)	0.8	-0.6	1	1.1	0.9
CCN(CC)S(=O)(=O)c1ccc2c(c1)nc(CCC(=O)Nc1ccccc1Cc1ccccc1)n2CC	-0.8	86.4*	0.9	0.9	0.8
Cc1cccc(NC(=O)c2cc3cc([N+](=O)[O-])ccc3s2)n1	0.7	4.0	1.1	1.2	1.1
CCOc1ccccc1OCCCOc1ccc(C)cc1Br	58.0*	2.0	0.8	0.8	0.8
NC(=S)N/N=C/c1coc2c(ccc3ccccc32)c1=O	-2.8	-7.1	0.9	1	0.8
CC1CCN(C(C)C(=O)Nc2ccccc2-c2ccccc2)CC1 (stereo not given)	60.4*	51.0*	1.1	0.9	0.9
Cc1cc(NC(=O)NC(C(F)(F)F)C(F)(F)F)no1	-0.1	-7.6	0.8	0.8	0.8
CCC(C)NCCCCOc1ccc(C)cc1[N+](=O)[O-] (stereo not given)	-10.6	88.0*	1	1	0.9
O=C(O)c1cc(-c2ccc(/C=C3/SC(=S)N(Cc4ccccc4)C3=O)o2)ccc1Cl	59.9*	3.8	1.3	1.3	0.5
Cc1ccc(S(=O)(=O)NCCC(=O)Nc2nnc(C)s2)cc1	-1.9	-6.1	1.1	1	1
O=C(NNS(=O)(=O)c1ccccc1[N+](=O)[O-])c1ccccc1[N+](=O)[O-]	2.1	-5.6	1	1	1
O=[N+]([O-])c1ccc2c(c1)ncn2-c1ccccc1	-0.7	1.2	1.1	1	1.1
NNc1nc2c(Cl)c(Cl)ccc2s1	77.7*	99.2*	1	1	0.9
CCc1ccccc1NC(=S)N(Cc1ccco1)C(C)c1cccs1 (stereo not given)	76.2*	41.7	1.1	1.1	0.9
Cc1ccc(NC(=O)COC(=O)c2cccc3c(=O)c(C)c(-c4ccccc4)oc23)cc1	6.0	65.9*	1.1	1	1
CN(Cc1cnn(-c2ccc(F)cc2)c1)Cc1nc(Cc2ccccc2)no1	3.3	-4.5	0.9	0.9	1
CC1(C)CC(=O)C2=C(C1)OC(N)=C(C#N)C2c1cc2c(cc1[N+](=O)[O-])OCO2 (stereo not given)	-25.4	65.3*	0.6	0.9	0.7
CC(C(=O)Nc1ccc(F)c(F)c1F)N(C)CC(=O)Nc1ccccc1Br (stereo not given)	-8.7	11.7	1.1	1	0.9
CC(C)(C)N(NC(=O)c1ccccc1)C(=O)c1ccc(C(=O)N(NC(=O)c2ccccc2)C(C)(C)C)cc1	12.7	20.2	1	1.1	0.9
CCn1c2c(c3cc(Br)ccc31)CCC/C2=N\O	4.4	19.4	0.9	0.8	0.8
COC(=O)CCC(=O)COc1ccc(OC)cc1C#N	90.8*	-8.0	1	1	0.8
CCOc1cc(CN2CCN(c3cccc(C(F)(F)F)c3)CC2)ccc1OC	49.7	47.1	1	0.9	0.9
Cc1cccc(NC(=S)N/N=C/c2cccn2Cc2ccc(F)cc2)c1	41.7	48.5	1.1	1.1	1
C/C(=N\NC(=O)c1cc(-c2cccs2)nc2ccccc12)c1ccccn1	38.3	100.3*	1.3	1.1	0.9
CCN1CCN(c2cc(-c3ccccc3)nc3cc(-c4cccc(F)c4)nn23)CC1	81.9*	68.2*	0.9	0.9	0.8
C=CCc1ccc(OCCOCCOc2ccccc2[N+](=O)[O-])c(OC)c1	22.7	3.7	1.1	0.9	1
